According to article PMC10256642 (Clinical Pharmacokinetics, 2023):
“Also recorded” adds a separate entry of the source. Like-named read-outs stand apart in the source and are kept apart here.

What was measured:
[1] = format: in vivo, human; conditions: 100 µg s.c. single dose
In short: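 Adults aged 18–85 (BMI 17–40 kg/m2) were grouped by Cockcroft–Gault CrCl and given a single subcutaneous 100 µg dose of test compound. Fasting ran from ≥8 h before to 4 h after dosing, with no fluids 1 h before to 2 h after. Adverse events, vitals, ECG, telemetry and laboratory tests were monitored inpatient for 72 h, then outpatient at days 7±1 and 28±2. TEAEs were coded by MedDRA 21.0, counting each once at highest severity.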

[2] = Immunogenicity: antidrug antibodies; format: in vivo, human; conditions: 100 µg s.c. single dose; baseline, 7 and 28 days after treatment
In short: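 Open-label single subcutaneous dose of test compound (100 µg, lower abdomen, fasted) in adults with normal or impaired renal function. Antidrug antibody titers were measured at baseline, 7 and 28 days post-dose, or at early discontinuation. Cross-reactivity to GLP-1 and glucagon was also recorded. Treatment-emergent incidence is treatment-induced plus treatment-boosted ADA. Analysed in all treated participants with ADA readings.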

[3] = cited from earlier work
[4] = 5–300 µg dose range; previously demonstrated, no reference given; cited from earlier work
[5] = severe renally impaired and ESRD subjects; cited from earlier work
[6] = in vitro studies; cited from earlier work

Row | Compound | Incidence of headache ([1]; 10 of 37 individuals) [%] | Incidence of nausea ([1]; 12 of 37 individuals) [%] | Incidence of vomiting ([1]; 13 of 37 individuals) [%] | Severity of TEAEs ([1]; all groups) | Incidence of TEAE ([1]; all patients, 22 of 37) [%] | Incidence of TEAE ([1]; lower moderate renal impairment group, 8 of 11 patients) [%] | Incidence of nausea ([1]; normal renal function group) [%] | Incidence of vomiting ([1]; normal renal function group) [%] | Incidence of nausea, range ([1]; renal impairment groups) | Incidence of vomiting, range ([1]; renal impairment groups) | Deaths or other serious TEAEs ([1]; study period) | Incidence of TEAE ([1]; upper moderate renal impairment group, 3 of 7 patients) [%] | Antidrug antibody (ADA) results [2] | Urine albumin-to-creatinine ratio vs placebo ([3]; 32-day treatment with cotadutide 50–300 µg, T2D and stage 3 CKD with micro- and macroalbuminuria) | Participants with a serious TEAE deemed related to cotadutide ([3]; once-daily cotadutide titrated to 50–300 µg for 32 days, moderate renal impairment and T2D, 1 of 21 participants) [%] | PK profile (dose and time dependence) [4] | Tolerability and PK in severe renal impairment and ESRD [5] | Primary cleavage sites (metabolized specifically in the kidney) [6]
1 | CCCCCCCCCCCCCCCC(=O)N[C@@H](CCC(=O)NCCCC[C@H](NC(=O)[C@H](CC(=O)O)NC(=O)[C@H](CO)NC(=O)[C@@H](NC(=O)[C@H](Cc1ccccc1)NC(=O)[C@@H](NC(=O)CNC(=O)[C@H](CCC(N)=O)NC(=O)[C@H](CO)NC(=O)[C@@H](N)Cc1c[nH]cn1)[C@@H](C)O)[C@@H](C)O)C(=O)N[C@@H](CO)C(=O)N[C@@H](CCC(=O)O)C(=O)N[C@@H](Cc1ccc(O)cc1)C(=O)N[C@@H](CC(C)C)C(=O)N[C@@H](CC(=O)O)C(=O)N[C@@H](CO)C(=O)N[C@@H](CCC(=O)O)C(=O)N[C@@H](CCCNC(=N)N)C(=O)N[C@@H](C)C(=O)N[C@@H](CCCNC(=N)N)C(=O)N[C@@H](CC(=O)O)C(=O)N[C@@H](Cc1ccccc1)C(=O)N[C@H](C(=O)N[C@@H](C)C(=O)N[C@@H](Cc1c[nH]c2ccccc12)C(=O)N[C@@H](CC(C)C)C(=O)N[C@@H](CCC(=O)O)C(=O)N[C@@H](C)C(=O)NCC(=O)NCC(=O)O)C(C)C)C(=O)O [cotadutide] | 27.0 | 32.4 | 35.1 | mostly mild to moderate in severity | 59.5 | 72.7 | 38 | 38 | 29–38% | 18–50% | no deaths or other serious TEAEs | 42.9 | No positive antidrug antibody results; also recorded: No confirmed positive ADA results | reduced urine albumin-to-creatinine ratio | 4.8 | linear and time-independent PK profile |  | 
2 | exenatide: GLP-1 receptor agonist exenatide (exendin-4) |  |  |  |  |  |  |  |  |  |  |  |  |  |  |  |  | poor tolerability and significant changes in PK | after amino acids (AA)-21 and -22
